ABCB1 inh – human ABCB1 inhibition, ABCG2 as counter-screen; P08183; CCRF-Adr cells, JC-1 efflux, flow cytometry; inhibition, % at 6.6 µM; 190,000 tested, 0.067% active; AID 1326; in the data active means inhibition above about 40%;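 further: 0% = vehicle and 100% = reference inhibitor; higher value means more JC-1 retained so stronger ABCB1 efflux block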
ABCG2 inh – human ABCG2 inhibition, ABCB1 as counter-screen | 190,000 tested, 0.1% active | inhibition, % at 6.6 µM | IgMXP3 cells, JC-1 efflux, flow cytometry | Q9UNQ0 | AID 1325;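 active means inhibition above 80%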;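 further: 0% = DMSO and 100% = nicardipine control wells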
Target sequence (Q9UNQ0 whole entry, looked up): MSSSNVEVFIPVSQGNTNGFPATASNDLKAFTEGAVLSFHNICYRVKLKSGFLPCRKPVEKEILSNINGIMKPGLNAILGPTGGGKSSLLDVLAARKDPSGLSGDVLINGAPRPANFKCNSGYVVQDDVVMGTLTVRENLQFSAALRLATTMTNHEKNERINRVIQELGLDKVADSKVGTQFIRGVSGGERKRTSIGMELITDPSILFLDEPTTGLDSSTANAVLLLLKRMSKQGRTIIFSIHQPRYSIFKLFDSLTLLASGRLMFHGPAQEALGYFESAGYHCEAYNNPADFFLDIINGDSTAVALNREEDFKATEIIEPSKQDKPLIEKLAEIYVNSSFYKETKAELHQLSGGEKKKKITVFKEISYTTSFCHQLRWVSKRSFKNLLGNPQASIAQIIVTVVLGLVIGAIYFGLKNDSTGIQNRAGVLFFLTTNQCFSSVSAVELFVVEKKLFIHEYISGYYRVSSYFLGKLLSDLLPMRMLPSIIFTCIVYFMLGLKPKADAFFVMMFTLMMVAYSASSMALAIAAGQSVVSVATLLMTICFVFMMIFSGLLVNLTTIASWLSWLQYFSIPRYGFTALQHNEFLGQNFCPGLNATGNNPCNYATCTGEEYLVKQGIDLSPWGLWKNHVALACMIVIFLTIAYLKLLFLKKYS
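Test system: IgMXP3 cells (ABCG2) mixed with DDAO far-red-labelled CCRF-Adr cells (ABCB1). Reagent: JC-1 transporter substrate. Compound dosing: single test compound dose, 6.6 µM final. Times: 10 min compound exposure, 25 °C. Detection: flow cytometry of retained JC-1 fluorescence. Read-out basis: efflux inhibition in percent versus controls. Controls: nicardipine and DMSO wells.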
Lmaj promast – reduces viability of Leishmania major promastigotes; resazurin fluorescence viability; inhibition, % at 10 µM; 200,000 tested, 9% active; in the data active means inhibition above about 50%;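 further: promastigotes grown with compound for 44 hours at 28 °C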
WT yeast gro inh – growth inhibition of WT yeast, mitochondrial fusion screen | mitochondrial fusion phenotypic screen, WT strain | inhibition, % at 10 µM | 190,000 tested, 2.1% active; in the data active means inhibition above about 58%; tested in S. cerevisiae
RAM inhibit – inhibitors of the yeast RAM network | 190,000 tested, 1.8% active | S. cerevisiae dse1pr::URA3 reporter, 5-FOA growth OD615, 2 d; analog-sensitive cbk1-as2 kinase mutant strain | AID 868 | inhibition, % at 50 µM;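 active means inhibition above a set limit, 3 SD over mean compound inhibition, cut at about 8.4% in these data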;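 further: 0% = DMSO-only wells with no growth and 100% = 10 µM 1-NA-PP1 full growth; inhibition rescues growth on 5-FOA so higher OD means more RAM inhibition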
Starred values were filed as active, the others as inactive; . = no result given. Most compounds without a hit are left out; they make up all but 12% or so of the library.

SMILES	ABCB1 inh	ABCG2 inh	Lmaj promast	WT yeast gro inh	RAM inhibit
COC(=O)c1ccccc1OCCCCN1CC(C)OC(C)C1 (configuration not stated)	1	3	88*	18	2
CC1CCc2cc(F)ccc2N1C(=O)CSc1nnc2c(n1)[nH]c1ccc(F)cc12 (configuration not stated)	1	2	10	16	1
O=C(Nc1ccc(O)c(-c2nc3ccccc3o2)c1)C1(c2ccc(Br)cc2)CCCC1	0	8	-2	-6	6
O=C(CNC(=O)c1ccccc1Br)N/N=C/c1cc(Br)ccc1O	0	2	58*	-3	2
Cc1ccc(C)c(NS(=O)(=O)c2ccc3[nH]c(=O)oc3c2)c1	1	5	2	3	3
COC(CN(C(=O)CCl)C(C(=O)NC1CCCCC1)c1ccc(Cl)cc1)OC (configuration not stated)	0	1	81*	2	-1
C=CCNCCOCCOc1ccc(Cl)cc1C(C)(C)C	1	3	100*	36	4
COc1ccc(NC(=O)c2ccc3c(=O)n(-c4ccc(OC)cc4OC)c(=S)[nH]c3c2)c(OC)c1	0	0	69*	7	4
O=[N+]([O-])c1cc2oc3c(c2c(C=NCc2ccncc2)c1O)CCCC3	1	1	7	-4	0
CCOc1ccc(NC(=S)N2CCN(CCN3C(=O)c4cccc5cccc(c45)C3=O)CC2)cc1	1	2	71*	14	1
CC(C)(C)n1nnnc1C(c1cccnc1)N1CCN(c2ccccn2)CC1 (configuration not stated)	1	1	81*	-6	-1
S=C(Nc1ccccc1)N1CCN(C2CCCCC2)CC1	1	10	88*	-1	1
COc1ccc(-n2nnnc2-c2cn(C)nc2C(F)(F)F)cc1	0	0	-7	53	0
CCC(C)NC(=O)C(Sc1ccccc1)c1ccccc1 (configuration not stated)	1	6	-4	-6	2
Cn1cc2cc([N+](=O)[O-])ccc2n1	0	3	-10	-5	2
CCOC(=O)C1=C(O)/C(=C/c2ccc(OCC(=O)O)c(OCC)c2)SC1=Nc1ccc(OC)cc1	-1	-2	62*	-3	9.4*
Cc1cc(C)cc(OCCCCCNCCO)c1	1	7	52*	3	2
CC1=C(C(=O)OCc2ccc3c(c2)OCO3)C(c2cccc([N+](=O)[O-])c2)NC(=O)N1 (configuration not stated)	1	8	-9	12	3
O=C(NC1CC1)C1CCN(C2CCN(C(=O)/C=C/c3cccc(F)c3F)CC2)CC1	0	1	82*	-7	2
CCCc1nc(SCc2ccccn2)c2c(=O)n(C)c(=O)n(C)c2n1	11	10	2	5	0
CC(C)(C)n1nnnc1SCC(=O)Nc1nn(-c2ccccc2)nc1C(N)=O	1	1	4	-5	4
NC(=O)c1ccc(N=Cc2ccc([N+](=O)[O-])s2)cc1	0	3	100*	6	-1
CCCCCCCCCCOC(=O)c1csc2nnsc12	0	-9	-5	0	6
Brc1ccccc1-c1csnn1	1	3	-6	6	1
O=C(O)c1cccc(Nc2nc(Nc3ccccc3)nc(N3CCCC3)n2)c1	0	1	-2	-17	4
SMILES	ABCB1 inh	ABCG2 inh	Lmaj promast	WT yeast gro inh	RAM inhibit
COc1ccc(/C=N/NC(=O)c2ccn[nH]2)cc1COc1ccc(Cl)cc1Cl	1	46	7	73*	2
CCOc1cccc(CNCc2cccnc2)c1OCc1ccccc1	0	0	15	6	0
O=C(CCCc1ccccc1)N1CCN(c2ccc([N+](=O)[O-])cc2)CC1	1	8	58*	14	1
O=C(O)CSCc1cnn(-c2ccccc2)c1-n1cccc1	0	1	-1	8	3
C=CCOc1ccc(Br)cc1CNCC	0	0	-3	-12	2
CCc1cccc(NC(=O)CS(=O)Cc2nc(-c3ccc(C)cc3)oc2C)c1 (configuration not stated)	0	3	1	35	3
COc1ccc(C(=O)/C=C/c2ccc(OC(=O)c3cc(OC)c(OC)c(OC)c3)cc2)cc1	3	4	65*	3	6
Cc1ccc(C)c(OCCOCCN2CCOCC2)c1	0	0	92*	5	1
O=C(CN(C(=O)c1ccc(Cl)cc1)C1CCCCC1)Nc1ccc(Cl)c([N+](=O)[O-])c1	2	7	85*	57	1
Nn1cnnc1N/N=C/c1cc(Br)cc(Br)c1O	0	3	38	-1	9.6*
C=CCSc1nnc2nc3[nH]c4c(C)cccc4c3nn12	0	13	72*	11	3
OCC1(Cc2ccccc2)CCN(Cc2cnc(-c3cccc4ccccc34)nc2)CC1	1	5	10	19	0
CN1CCN(c2cc(N3CCc4ccccc4C3)c(F)cc2[N+](=O)[O-])CC1	1	14	76*	87*	1
CC(CN1CCCCC1)OC(=O)Cc1ccc(Cl)cc1 (configuration not stated)	0	1	-7	1	0
CC(O)(CS(=O)(=O)Cc1ccc(Cl)cc1)C(=O)Nc1cccc(C(F)(F)F)c1 (configuration not stated)	1	2	1	2	2
c1nnc(NC2=NCCCCC2)s1	1	5	-8	-6	1
COc1cccc(-c2cc(C(=O)Nc3ccccc3SC)no2)c1	0	9	-9	-4	8
Cc1nn(CC(N)=O)c(=O)c2ccccc12	0	4	100*	-3	1
Cc1ccn2c(Nc3ccccc3C)c(-c3ccncc3)nc2c1	5	18	86*	-13	2
CC(=O)Nc1ccc(S(=O)(=O)N2CCN(Cc3cccc([N+](=O)[O-])c3)CC2)cc1	1	5	-6	0	-1
CCOc1ccc(-c2nc(C#N)c(NCc3ccc4c(c3)OCO4)o2)cc1	0	3	-3	9	11*
CCOC(=O)c1cnc2ccc(C)cc2c1Sc1ccccc1C(=O)OC	1	1	0	18	0
Cn1cccc1/C=C1\SC(=O)N(c2ccc(O)cc2)C1=O	0	2	-10	-6	5
COc1ccc(C2CC(c3cccs3)=NN2C(=O)COC(=O)c2cncc(Br)c2)cc1OC (configuration not stated)	2	1	34	7	2
O=C(CCS(=O)(=O)c1ccccc1)Nc1nc(-c2ccccn2)cs1	.	.	92*	16	.
O=S(=O)(c1ccc(NC(=S)NCCC(c2ccccc2)c2ccccc2)cc1)N1CCOCC1	-1	-3	60*	-22	7
O=C(CC1CCCC1)Nc1ccc2c(c1)CCC2	0	1	3	5	-2
CC1CCCC(C)N1CC(O)COc1ccc(Cl)cc1 (configuration not stated)	1	8	48	-3	1
C/C(=N\NC(=O)OC(C)(C)C)c1cccc([N+](=O)[O-])c1	1	29	-9	-3	3
